Source: PubChem (Broad Institute)
Keap1 Nrf2 FP = Keap1-Nrf2 protein-protein interaction inhibitors, primary screen, biochemical, fluorescence polarization, single point. 0.15% of 340,000 active. inhibition, % at 9.4 µM. Keap1 Kelch-Nrf2 peptide fluorescence polarization, 1536-well. Kelch-like ECH-associated protein 1 (Homo sapiens), Q14145; in the data active means inhibition above about 12%;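 further: human Keap1 Kelch domain with fluorescein labeled Nrf2 9mer peptide probe; 0% = neutral control wells and 100% = peptide positive control; higher means more block of Keap1 binding to Nrf2 peptide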
CaV13 ICDI inh = Primary screen for inhibitors of IQ motif and Ca2+-dependent inactivation inhibitor domain binding in CACNA1D, Förster resonance energy transfer in living cells, …; HEK cells, CFP/YFP FRET ICDI-IQ, plate reader, 10 min; percent FRET-ratio fall versus neutral wells; inhibition, % at 12.3 µM; 0.098% of 340,000 active; AID 743397;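 active means mean replicate inhibition of at least 30% and at least 1% of replicates passing that level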;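 further: 0% = median of the neutral control wells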
CAL PDZ FP-1 = untagged CAL PDZ binding inhibitors, primary screen, biochemical, fluorescence polarization, HTS; Golgi-associated PDZ and coiled-coil motif-containing protein (Homo sapiens), Q9HD26; purified CAL PDZ, TMR-peptide fluorescence polarization, 1 h; inhibition, % at 24.9 µM; 0.92% of 300,000 active; AID 602252, 2012;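 active means mean inhibition of at least 30% with at least half of replicates also reaching 30%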;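 further: 0% = DMSO neutral control and 100% = excess unlabeled competitor peptide PRC23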
CAL PDZ FP-2 = CAL PDZ peptide-binding inhibitors, primary screen, biochemical, fluorescence polarization, Cer-tagged CAL PDZ, HTS | Golgi-associated PDZ and coiled-coil motif-containing protein (Homo sapiens), Q9HD26 | purified CAL PDZ, TMR-peptide fluorescence polarization, 1 h | inhibition, % at 20 µM | 0.02% of 330,000 active | AID 504414, 2011;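 active means highest replicate inhibition of at least 40%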;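 further: plate controls were DMSO neutral control wells for no effect and unlabeled competitor peptide control wells for full effect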
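System: tagged CAL PDZ domain. Schedule: 1 h room-temperature incubation prior to read. Signal: fluorescence polarization (mP). Measure: percent inhibition from loss of millipolarization.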
LANA-H2B inh = blockers of LANA interaction with H2A/H2B – biochemical, FP readout, HTS, primary screen. Protein LANA1 (Human herpesvirus 8 type P (isolate GK18)), Q9QR71. cell-free LANA-H2A/H2B peptide, fluorescence polarization. inhibition, % (no concentration beside the values). 0.6% of 320,000 active. AID 2629, 2010; in the data active means inhibition mostly above about 10%, no sharp cut-off; inactive means mostly below about 6.7%
Target sequence (Q9QR71 whole entry, looked up): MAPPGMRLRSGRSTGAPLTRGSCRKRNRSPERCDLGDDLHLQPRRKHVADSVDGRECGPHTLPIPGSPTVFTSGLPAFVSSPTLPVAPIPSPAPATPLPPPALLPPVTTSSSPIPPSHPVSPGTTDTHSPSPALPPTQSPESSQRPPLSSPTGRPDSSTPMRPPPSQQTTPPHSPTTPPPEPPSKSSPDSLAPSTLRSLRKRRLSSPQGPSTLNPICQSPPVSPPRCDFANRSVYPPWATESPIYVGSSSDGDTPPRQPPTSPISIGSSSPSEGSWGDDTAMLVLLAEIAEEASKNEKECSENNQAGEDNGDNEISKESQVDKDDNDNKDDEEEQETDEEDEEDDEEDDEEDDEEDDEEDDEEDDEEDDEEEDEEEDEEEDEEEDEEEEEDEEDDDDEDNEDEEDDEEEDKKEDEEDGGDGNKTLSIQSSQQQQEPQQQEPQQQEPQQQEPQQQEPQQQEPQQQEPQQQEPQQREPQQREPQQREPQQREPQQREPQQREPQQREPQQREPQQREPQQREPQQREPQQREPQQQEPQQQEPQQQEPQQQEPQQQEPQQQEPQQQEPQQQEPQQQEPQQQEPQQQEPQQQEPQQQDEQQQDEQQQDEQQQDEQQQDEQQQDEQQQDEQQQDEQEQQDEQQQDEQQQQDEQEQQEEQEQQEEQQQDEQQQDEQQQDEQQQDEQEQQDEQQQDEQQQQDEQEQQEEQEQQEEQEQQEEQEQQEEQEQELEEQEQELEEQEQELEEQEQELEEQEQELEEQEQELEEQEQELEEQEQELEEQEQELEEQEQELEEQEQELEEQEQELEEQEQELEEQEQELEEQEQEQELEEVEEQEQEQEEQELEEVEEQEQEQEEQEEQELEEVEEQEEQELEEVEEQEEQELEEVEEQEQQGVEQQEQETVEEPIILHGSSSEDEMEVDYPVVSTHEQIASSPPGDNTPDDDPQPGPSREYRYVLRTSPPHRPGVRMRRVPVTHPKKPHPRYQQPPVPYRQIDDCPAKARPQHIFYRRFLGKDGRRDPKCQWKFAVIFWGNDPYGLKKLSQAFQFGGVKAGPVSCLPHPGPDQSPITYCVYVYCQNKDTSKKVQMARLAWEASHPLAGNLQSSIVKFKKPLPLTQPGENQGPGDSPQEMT
LANA DNA inh = inhibitors of KSHV C-LANA binding to DNA, primary screen, biochemical, fluorescence polarization, FAM-LBS DNA, MBP-C-LANA, single point. Kaposi's sarcoma herpesvirus LANA C-terminal domain (residues 932-1162) DNA binding. inhibition, % at 9 µM. 0.078% of 340,000 active;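 active means highest replicate inhibition at or above 60% at 9 µM, even if other replicates fall short; inactive means all replicates below 60% inhibition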;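 further: 0% = neutral control wells and 100% = 4 µM acridine orange control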
Active calls of the source: *; ? = inconclusive; . = no result shown; + = active, no number. In the library only some 1.5% were active in any assay of this set; here they are far more common.

SMILES	Keap1 Nrf2 FP	CaV13 ICDI inh	CAL PDZ FP-1	CAL PDZ FP-2	LANA-H2B inh	LANA DNA inh
Cc1ccc(Nc2nc(NCC3CCCO3)nc(N)c2[N+](=O)[O-])cc1C (centres undefined)	3.1	-4.8	30.5*	0.1	3.5	-0.9
CC(=O)C(Cc1ccccc1)NC(=O)CCl (centres undefined)	-0.7	0.2	0.8	0.2	-0.1	-1.3
COc1ccccc1C=NNc1ccc([N+](=O)[O-])cn1	2.0	-6.0	-2.4	0.9	.	0.8
COc1ccccc1NC(=O)c1cc(S(=O)(=O)N2CCCC2)cn1C	0.2	-10.3	.	-0.3	6.5	-1.7
CN(CC(=O)N1CCCC1)S(=O)(=O)c1ccc2ccccc2c1	3.1	-3.8	3.1	-0.6	17.3*	-0.1
COc1ccc2c(CC(=O)Nc3ncc(C)s3)coc2c1	0.7	-8.9	-0.1	1.5	-1.2	77.7*
COc1cc(OC)cc(C(=O)NC(C(=O)Nc2ccc3nc(C)sc3c2)C(C)C)c1 (centres undefined)	1.5	-2.7	-3.2	-1.1	.	-0.1
COc1ccc(S(=O)(=O)N2CCN(C(=O)c3ccco3)CC2)c(C)c1C	-1.0	-11.5	74.8*	6.6	-0.1	-13.5
CCCCCn1nc(-c2ccccc2)c2nc3ccccc3nc21	0.6	-10.6	-4.6	-0.5	29.9*	93.7*
Cc1ccc(C(=O)n2nc(-c3ccccc3)nc2NCc2ccco2)cc1	-4.1	-7.7	-1.0	-1.3	2.8	-0.1
Cc1oc(/N=C/c2ccc(F)cc2)c(C#N)c1C	-1.8	82.3*	-0.9	0.1	1.7	3.3
COc1ccccc1CNC(=O)CCC(=O)Nc1nnc(C)s1	-3.3	-4.3	-3.0	.	-33.4	1.1
COc1ccccc1C(=O)NC(CCSC)C(=O)NC1CC1 (centres undefined)	-0.7	-5.8	62.0*	-2.0	-5.4	-1.7
COc1ccc(/C=C2\N=C(c3ccccc3)NNC2=O)cc1	-2.1	-4.5	.	-2.4	-11.8	0.3
O=C(Nc1ccccc1F)Nc1ccccc1OC(F)F	5.8	-2.4	-3.0	-0.2	-0.8	4.0
CCN(C(=O)CSc1nnc(-c2ccc3c(c2)OCO3)o1)C1CCS(=O)(=O)C1 (centres undefined)	-5.2	-2.1	.	-0.8	1.9	-1.8
CCOC(=O)c1c(NC(=O)c2cccs2)sc(CC)c1-c1cccs1	0.8	-9.6	30.7*	-2.4	-1.3	-0.1
Cc1ccoc1C(=O)NCCNc1ccc(Cl)cc1[N+](=O)[O-]	1.2	-4.4	-1.5	-0.8	-1.2	-0.3
OC(CNCc1ccccc1)(c1ccccc1)c1ccccc1	1.4	-5.3	-5.5	-0.3	-5.0	-1.6
CCn1c(SCC(=O)N2CCCC(C)C2)nc2c1c(=O)n(C)c(=O)n2C (centres undefined)	-0.4	-5.0	+	-0.8	-1.8	-0.2
COC(=O)[C@H](CC(C)C)NC(=O)NCCC1=CCCCC1	-2.6	-4.6	75.9*	-0.3	1.4	0.2
O=C(Nc1ccc2c(c1)OCO2)C1CC(c2ccccc2O)=NO1 (centres undefined)	1.4	-20.8	-1.1	-1.0	0.9	-3.4
Cc1noc(C)c1S(=O)(=O)Nc1ccc(C#N)cc1	0.5	.	-1.7	-1.2	-4.8	0.6
O=C(CNS(=O)(=O)c1ccc([N+](=O)[O-])cc1)N/N=C/c1ccc(O)cc1O	0.5	-18.6	34.5*	.	-1.6	2.0
CCOCCCNC(=O)c1ccc(OC(C)=O)cc1	0.1	-3.5	36.5*	-1.2	-3.7	-1.0
SMILES	Keap1 Nrf2 FP	CaV13 ICDI inh	CAL PDZ FP-1	CAL PDZ FP-2	LANA-H2B inh	LANA DNA inh
COC(=O)C(C(C)C)N1CCc2c(C)nc3c(C#N)cnn3c21 (centres undefined)	-3.1	-2.4	-3.1	-2.9	59.9*	-0.7
CCCCOC(=O)/C(=C\c1ccc([N+](=O)[O-])o1)NC(=O)c1ccccc1	-7.1	-4.7	40.8*	.	3.7	-1.0
O=C(CCC(=O)Nc1ccc(Br)cc1)N/N=C/c1ccccc1O	0.6	-4.4	+	-1.9	-0.3	0.1
COC(=O)[C@]12C[C@H](CC(=O)NCCCCc3ccccc3)C(=O)N(Cc3ccccc3)C1=C[C@H](C(C)C)O[C@@H]2C1CC1	.	-7.8	.	.	.	.
Cc1ccc(C)c2sc(NC(=O)C3CC3)nc12	-4.2	?	2.6	-1.5	1.9	0.0
COc1ccc(NC2CCCN(C(=O)CCc3ccccc3F)C2)cc1 (centres undefined)	-5.7	-5.6	78.0*	0.3	2.6	-0.5
COc1ccc(-n2c(C)c(C(C)=O)c3cc(OCC(N)=O)ccc32)cc1	-5.8	-2.3	37.6*	1.5	1.2	-2.2
Cc1ccc(C(=O)NC(=S)NCC(=O)c2ccccc2)cc1	2.4	-4.4	33.1*	.	0.1	1.2
O=C(CN1C(=O)CSc2ccc(S(=O)(=O)N3CCCCC3)cc21)NCc1ccccc1	-3.2	-2.5	-3.8	-1.8	56.1*	-1.9
COC(=O)C1=C(C)N(Cc2cccc(C(F)(F)F)c2)C(=NCc2cc(OC)c(OC)c(OC)c2)NC1c1cccc(C(F)(F)F)c1 (centres undefined)	.	-4.0	.	.	.	.
C=CCn1c(=S)[nH]c2ccccc2c1=O	-4.9	-1.0	0.9	-0.2	16.4*	-0.2
COc1ccc(NC(=O)N(C)C[C@H]2OCc3cnnn3CCCC(=O)N([C@H](C)CO)C[C@@H]2C)c(OC)c1	.	-5.5	.	.	.	.
O=C(O)Cc1c[nH]c2ccccc12	4.0	.	-1.2	0.0	16.2	-0.8
Cc1nnc(SCC(=O)NC(=O)Nc2ccc3c(c2)OCCO3)n1N	1.2	-1.4	-2.0	-0.4	-4.5	4.2
COc1ccc(OCC(=O)Nc2ccc(S(=O)(=O)N3CCOCC3)cc2)cc1	0.8	-4.5	-2.4	-0.3	27.8*	-2.9
O=C1CCCC(O)=C1C=Nc1ccc(O)cc1	-0.7	.	-3.1	-0.1	16.7*	1.1
O=C(Cc1ccc(Br)cc1)OCC(=O)c1ccc[nH]1	-1.0	-8.4	44.4*	-0.2	-2.8	0.4
